The source made the active and inactive calls. No cut-off for these calls is given here.
Legend:
HeLa [1] = experiment: Induction of apoptosis in human HeLa cells assessed as live cells after 12 hrs by Annexin V-FITC/propidium iodide staining based flow cytometry (reference value: 92.9%); assay type: functional
In short: (§1)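 HeLa human cervical cancer cells treated with increasing concentrations or for increasing incubation times. Cells stained with annexin V-FITC and propidium iodide and analysed by FACS. Gating: early apoptotic = annexin+/PI−, late apoptotic = annexin+/PI+.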

NCI-H322M = experiment: Growth inhibition of human NCI-H322M cells at 10 uM after 48 hrs by SRB assay relative to control; assay type: functional; conditions: read-out: GI
In short: (§2)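 Screened at the National Cancer Institute by the standard NCI protocol using the sulforhodamine B assay, which measures cellular protein. Single dose of 10 µM. Result is percent growth inhibition; values above 100% mean cell number fell below the initial population. Values are the average of duplicates.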

HeLa [2] = experiment: Induction of apoptosis in human HeLa cells assessed as early apoptotic cells after 24 hrs by Annexin V-FITC/propidium iodide staining based flow cytometry (reference value: 2.6%); assay type: functional; in short: as §1
HeLa [3] = experiment: Induction of apoptosis in human HeLa cells assessed as live cells after 24 hrs by Annexin V-FITC/propidium iodide staining based flow cytometry (reference value: 92.9%); assay type: functional; in short: as §1
HeLa [4] = experiment: Induction of apoptosis in human HeLa cells assessed as early apoptotic cells at 2.5 uM by Annexin V-FITC/propidium iodide staining based flow cytometry (reference value: 5.7%); assay type: functional; in short: as §1
LOX IMVI = experiment: Growth inhibition of human LOXIMVI cells at 10 uM after 48 hrs by SRB assay relative to control; assay type: functional; conditions: read-out: GI; in short: as §2
UO-31 = experiment: Growth inhibition of human UO31 cells at 10 uM after 48 hrs by SRB assay relative to control; assay type: functional; conditions: UO-31, 48 h, read-out: GI
In short: (§3)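 NCI screen against its human cancer cell line panel by the standard NCI protocol, SRB protein stain. Single dose of 10 μM. Percent growth inhibition versus control; values above 100% mean the cell population fell below the starting number. Each value is the mean of duplicates.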

SR = experiment: Growth inhibition of human SR cells at 10 uM after 48 hrs by SRB assay relative to control; assay type: functional; conditions: read-out: GI; in short: as §3
A549 = experiment: Growth inhibition of human A549 cells at 10 uM after 48 hrs by SRB assay relative to control; assay type: functional; conditions: A549, 48 h, read-out: GI; in short: as §2
L132 = experiment: Cytotoxicity against human L-132 cells after 48 hrs by MTT assay; assay type: cell-based; conditions: L132, 48 h
In short: (§4)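 Normal human lung epithelial L132 and ovarian epithelial IOSE-80PC cells were tested by MTT viability assay, and IC50 was determined.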

SK-MEL-2 = experiment: Growth inhibition of human SK-MEL-2 cells at 10 uM after 48 hrs by SRB assay relative to control; assay type: functional; conditions: SK-MEL-2, 48 h, read-out: GI; in short: as §2
HCC 2998 = experiment: Growth inhibition of human HCC2998 cells at 10 uM after 48 hrs by SRB assay relative to control; assay type: functional; conditions: HCC 2998, 48 h, read-out: GI; in short: as §2
HCT-116 = experiment: Growth inhibition of human HCT116 cells at 10 uM after 48 hrs by SRB assay relative to control; assay type: functional; conditions: HCT-116, 48 h, read-out: GI; in short: as §2
CAKI-1 = experiment: Growth inhibition of human Caki1 cells at 10 uM after 48 hrs by SRB assay relative to control; assay type: functional; conditions: CAKI-1, 48 h, read-out: GI; in short: as §2
UACC-257 = experiment: Growth inhibition of human UACC257 cells at 10 uM after 48 hrs by SRB assay relative to control; assay type: functional; conditions: UACC-257, 48 h, read-out: GI; in short: as §3
HeLa [5] = experiment: Induction of apoptosis in human HeLa cells assessed as late apoptotic cells at 2.5 uM by Annexin V-FITC/propidium iodide staining based flow cytometry (reference value: 6.9%); assay type: functional; in short: as §1
HOP-92 = experiment: Growth inhibition of human HOP92 cells at 10 uM after 48 hrs by SRB assay relative to control; assay type: functional; conditions: HOP-92, 48 h, read-out: GI; in short: as §2
HeLa [6] = experiment: Induction of apoptosis in human HeLa cells assessed as early apoptotic cells at 5 uM by Annexin V-FITC/propidium iodide staining based flow cytometry (reference value: 5.7%); assay type: functional; in short: as §1
COLO 205 = experiment: Growth inhibition of human COLO205 cells at 10 uM after 48 hrs by SRB assay relative to control; assay type: functional; conditions: COLO 205, 48 h, read-out: GI; in short: as §2
NCI/ADR-RES = experiment: Growth inhibition of human NCI/ADR-RES cells at 10 uM after 48 hrs by SRB assay relative to control; assay type: functional; conditions: read-out: GI; in short: as §2
Hs-578T = experiment: Growth inhibition of human Hs 578T cells at 10 uM after 48 hrs by SRB assay relative to control; assay type: functional; conditions: read-out: GI; in short: as §2
HeLa [7] = experiment: Induction of morphological changes in human HeLa cells assessed as nuclear fragmentation at 10 uM after 48 hrs by DAPI staining based fluorescence microscopic method; assay type: functional, cell-based
In short: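 HeLa cells exposed to 10 µM for 48 h, then stained with DAPI. Nuclear shape, size and density (bright condensed, fragmented chromatin, apoptotic bodies) examined by fluorescence microscopy under 358 nm excitation, against untreated control cells.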

OVCAR-4 = experiment: Growth inhibition of human OVCAR4 cells at 10 uM after 48 hrs by SRB assay relative to control; assay type: functional; conditions: OVCAR-4, 48 h, read-out: GI; in short: as §2
MCF7 = experiment: Growth inhibition of human MCF7 cells at 10 uM after 48 hrs by SRB assay relative to control; assay type: functional; conditions: MCF7, 48 h, read-out: GI; in short: as §2
U-251 = experiment: Growth inhibition of human U251 cells at 10 uM after 48 hrs by SRB assay relative to control; assay type: functional; conditions: U-251, 48 h, read-out: GI; in short: as §3
SF-268 = experiment: Growth inhibition of human SF268 cells at 10 uM after 48 hrs by SRB assay relative to control; assay type: functional; conditions: SF-268, 48 h, read-out: GI; in short: as §2
HeLa [8] = experiment: Induction of apoptosis in human HeLa cells assessed as necrotic cells after 24 hrs by Annexin V-FITC/propidium iodide staining based flow cytometry (reference value: 0.9%); assay type: functional; in short: as §1
UACC-62 = experiment: Growth inhibition of human UACC62 cells at 10 uM after 48 hrs by SRB assay relative to control; assay type: functional; conditions: UACC-62, 48 h, read-out: GI; in short: as §3
KM12 = experiment: Growth inhibition of human KM12 cells at 10 uM after 48 hrs by SRB assay relative to control; assay type: functional; conditions: KM12, 48 h, read-out: GI; in short: as §2
[9] = Cytotoxicity against human IOSE-80PC cells after 48 hrs by MTT assay; assay type: cell-based; in short: as §4
HeLa [10] = experiment: Induction of apoptosis in human HeLa cells assessed as late apoptotic cells after 48 hrs by Annexin V-FITC/propidium iodide staining based flow cytometry (reference value: 3.6%); assay type: functional; in short: as §1
HeLa [11] = experiment: Induction of apoptosis in human HeLa cells assessed as necrotic cells at 5 uM by Annexin V-FITC/propidium iodide staining based flow cytometry (reference value: 2.2%); assay type: functional; in short: as §1
OVCAR-3 = experiment: Growth inhibition of human OVCAR3 cells at 10 uM after 48 hrs by SRB assay relative to control; assay type: functional; conditions: OVCAR-3, 48 h, read-out: GI; in short: as §2

COc1cc(NC(=O)c2cccc(-c3cc(=O)c4c(OC)c(OC)c(OC)cc4o3)c2)cc(OC)c1OC
Activity (HeLa [1]): 89.3%
inhibition of growth at 10 µM (NCI-H322M): 30.5%
Activity (HeLa [2]): 13.4%
Activity (HeLa [3]): 80.3%
Activity (HeLa [4]): 11.8%
inhibition of growth at 10 µM (LOX IMVI): 75.6%
inhibition of growth at 10 µM (UO-31): 79.1%
inhibition of growth at 10 µM (SR): 70.2%
inhibition of growth at 10 µM (A549): 56.5%
IC50 (L132): > 100 µM
inhibition of growth at 10 µM (SK-MEL-2): 58.3%
inhibition of growth at 10 µM (HCC 2998): 25.9%
inhibition of growth at 10 µM (HCT-116): 51.4%
inhibition of growth at 10 µM (CAKI-1): 59.4%
inhibition of growth at 10 µM (UACC-257): 47.2%
Activity (HeLa [5]): 6.8%
inhibition of growth at 10 µM (HOP-92): 75.3%
Activity (HeLa [6]): 21.1%
inhibition of growth at 10 µM (COLO 205): 55.7%
inhibition of growth at 10 µM (NCI/ADR-RES): 48.9%
inhibition of growth at 10 µM (Hs-578T): 90.8%
Activity (HeLa [7]): Active
inhibition of growth at 10 µM (OVCAR-4): 25.1%
inhibition of growth at 10 µM (MCF7): 65.7%
inhibition of growth at 10 µM (U-251): 55.1%
inhibition of growth at 10 µM (SF-268): 32.9%
Activity (HeLa [8]): 1.8%
inhibition of growth at 10 µM (UACC-62): 49.5%
inhibition of growth at 10 µM (KM12): 54.2%
IC50 [9]: 67.6 µM
Activity (HeLa [10]): 39.1%
Activity (HeLa [11]): 5.7%
inhibition of growth at 10 µM (OVCAR-3): 59.2%

Source: ChEMBL document CHEMBL4325889, “Natural products hybrids: 3,5,4'-Trimethoxystilbene-5,6,7-trimethoxyflavone chimeric analogs as potential cytotoxic agents against diverse human cancer cells” (Eur J Med Chem, 2019)
